CYP2C9 activ = activators of human CYP2C9 | recombinant CYP2C9, luciferin-H conversion, luminescence; stronger effect = higher value; factor 1 = untreated enzyme, 0 = blocked | activation factor at 5 µM | 1.4% of 96,000 active | P11712 | AID 1024;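 active = activation factor of 2 or more for CYP2C9 at a 5 µM dose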;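 note: 0 = sulfaphenazole-blocked wells and 1 = vehicle-only wells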
Target sequence (P11712 whole entry, looked up): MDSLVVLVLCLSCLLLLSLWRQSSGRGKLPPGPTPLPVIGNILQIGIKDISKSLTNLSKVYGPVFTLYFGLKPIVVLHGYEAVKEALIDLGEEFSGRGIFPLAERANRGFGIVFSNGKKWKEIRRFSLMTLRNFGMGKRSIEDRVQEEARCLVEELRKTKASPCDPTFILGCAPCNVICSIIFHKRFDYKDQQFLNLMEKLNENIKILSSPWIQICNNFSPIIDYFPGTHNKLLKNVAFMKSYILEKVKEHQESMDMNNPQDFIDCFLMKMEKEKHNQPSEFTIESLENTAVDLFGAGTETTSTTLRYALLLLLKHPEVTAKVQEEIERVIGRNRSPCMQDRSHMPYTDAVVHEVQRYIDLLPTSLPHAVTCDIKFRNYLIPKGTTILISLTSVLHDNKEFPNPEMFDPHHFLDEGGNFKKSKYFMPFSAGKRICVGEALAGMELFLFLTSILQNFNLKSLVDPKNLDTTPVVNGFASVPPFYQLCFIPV
CYP2C19 inhib = inhibitors of human CYP2C19; P33261; CYP2C19 Supersomes, luciferin-H EGE luminescence, 30 min; inhibition, % at 5 µM; 21% of 96,000 active; AID 778;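 active = CYP2C19 inhibition above a set limit at 5 µM in the primary screen, cut at about 50% in these data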;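 note: plate controls were negative control wells for no effect and 2.5 mM tranylcypromine positive control for full effect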
CYP2C19 act = increases human CYP2C19 enzyme activity | 96,000 tested, under 10 active | P33261 | activation factor at 5 µM | recombinant CYP2C19, luciferin-H EGE luminescence; stronger effect = higher value; 0 = fully inhibited enzyme, 1 = untreated enzyme;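 active = activation factor of at least 2 at 5 µM in the primary screen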;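 note: 0 = wells with 2.5 mM tranylcypromine and 1 = vehicle-only wells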
CYP2C9 inhib = human CYP2C9 inhibition. CYP2C9 Supersomes, luciferin-H conversion, luminescence. AID 777. P11712. 20% of 96,000 active. inhibition, % at 5 µM;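 active = blocking of liver enzyme CYP2C9 beyond about 50% at 5 µM, limit read from the data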
Ecoli WT expand = blocks growth of wild type E. coli BW25113. AID 710. growth inhibition, % at 100 µM. OD600 absorbance. 0.15% of 98,000 active;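 active = growth inhibition above about 50% at one test dose, limit read from the data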;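 note: growth measured after 20 h incubation at 37 °C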
tolC growth inh = growth inhibitors of E. coli BW25113 tolC mutant; OD615; growth inhibition, % at 10 µM (by protocol); 2.2% of 65,000 active; AID 573;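 active = growth inhibition at or above a cutoff equal to the mean over every tested compound plus 3 SD, cut at about 60% in these data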;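 note: growth measured after 20 h incubation at 37 °C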
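Doses: one dose of 10 µM final / Material: E. coli BW25113 ΔtolC::kan, tolC deletion mutant strain / Buffer or medium: LB with kanamycin 50 µg/mL / Evaluation: percent growth inhibition / Detection: optical density read at 615 nm / Incubation: 37 °C, 20 h exposure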
The depositor's hits bear a star. Shown are actives, neighbours in structure and some others; about 29% of the full set was active somewhere.

What do the screens show for `c1n[nH]c(NC2=NCCC2)n1`?
CYP2C9 activ: 0.8; CYP2C19 inhib: 6; CYP2C19 act: 0.9; CYP2C9 inhib: 18; Ecoli WT expand: 4; tolC growth inh: -11

How did O=C(NCCN1C(=O)C2C3C=CC(C3)C2C1=O)Nc1ccc(Br)cc1 (stereo not drawn) do in these assays?
CYP2C9 activ: 0.4; CYP2C19 inhib: 94*; CYP2C19 act: 0.1; CYP2C9 inhib: 55*; Ecoli WT expand: -1; tolC growth inh: -21

Results for Cc1nn(Cc2ccccc2)c2c1C(c1cccnc1)C(C#N)=C(N)O2 (stereo not drawn) ?
CYP2C9 activ: 0.7; CYP2C19 inhib: 26; CYP2C19 act: 0.7; CYP2C9 inhib: 26; Ecoli WT expand: -5

Results for CCCCn1c(NC(C)CC)nc2c1c(=O)[nH]c(=O)n2C (stereo not drawn) ?
CYP2C9 activ: 0.5; CYP2C19 inhib: 9; CYP2C19 act: 0.9; CYP2C9 inhib: 53*; Ecoli WT expand: 9; tolC growth inh: 8

What do the screens show for `COc1ccccc1CC(=O)Nc1cc(Cl)ccc1O`?
CYP2C9 activ: 1.9; CYP2C19 inhib: 51*; CYP2C19 act: 0.5; CYP2C9 inhib: -91; Ecoli WT expand: 4

What do the screens show for `COC(=O)c1ccc(CSc2nc3sc4c(c3c(=O)n2C)CCCC4)o1`?
CYP2C9 activ: 0.1; CYP2C19 inhib: 84*; CYP2C19 act: 0.2; CYP2C9 inhib: 94*; Ecoli WT expand: -17; tolC growth inh: 42

Results for CCC(CC)c1nnc(NC(=O)c2ccc3ccccc3n2)s1 ?
Ecoli WT expand: 1

What do the screens show for `O=[N+]([O-])c1ccc(Sc2nnnn2-c2ccccc2)c(Cl)c1`?
CYP2C9 activ: 0.3; CYP2C19 inhib: 98*; CYP2C19 act: 0; CYP2C9 inhib: 68*; Ecoli WT expand: 10

Results for CCSc1nnc([C@H](Cc2c[nH]c3ccccc23)NC(=O)OC(C)(C)C)o1 ?
CYP2C9 activ: 0.8; CYP2C19 inhib: 28; CYP2C19 act: 0.7; CYP2C9 inhib: 18; Ecoli WT expand: -2

Results for Cc1cc(=O)oc2cc(OCC(=O)NCCc3nc4ccccc4[nH]3)ccc12 ?
CYP2C9 activ: 0.5; CYP2C19 inhib: 24; CYP2C19 act: 0.8; CYP2C9 inhib: 46; Ecoli WT expand: 0; tolC growth inh: 2

How did Oc1ccc2ccccc2c1C=Nc1ccccc1-c1nc2ccccc2[nH]1 do in these assays?
CYP2C9 activ: 0.1; CYP2C19 inhib: 45; CYP2C19 act: 0.6; CYP2C9 inhib: 95*; Ecoli WT expand: 6

What do the screens show for `CCOc1ccc(NC2=NCCC(=O)N2Cc2cccs2)cc1`?
CYP2C9 activ: 0.4; CYP2C19 inhib: 50*; CYP2C19 act: 0.5; CYP2C9 inhib: 56*; Ecoli WT expand: 6; tolC growth inh: -7

What do the screens show for `COC(=O)c1[nH]c2c(c1C)C(=O)CC(c1ccccc1)C2` (stereo not drawn)?
CYP2C9 activ: 0.3; CYP2C19 inhib: 53*; CYP2C19 act: 0.5; CYP2C9 inhib: 71*; Ecoli WT expand: -8; tolC growth inh: 0

What do the screens show for `CCOc1ccc(NC(=O)CSc2nnc(Cc3cccn3C)n2-c2ccc(OC)cc2)cc1`?
CYP2C9 activ: 0.9; CYP2C19 inhib: -6; CYP2C19 act: 1.1; CYP2C9 inhib: 5; Ecoli WT expand: -7; tolC growth inh: 22

What do the screens show for `O=S(=O)(Nc1ccc(-c2csc(-c3ccccc3)n2)cc1)c1ccc(F)cc1`?
CYP2C9 activ: 0; CYP2C19 inhib: 8; CYP2C19 act: 0.9; CYP2C9 inhib: 97*; Ecoli WT expand: -6

How did Cc1ccccc1NC(=O)CSCC(=O)Nc1ccccc1C do in these assays?
CYP2C9 activ: 0.6; CYP2C19 inhib: 72*; CYP2C19 act: 0.3; CYP2C9 inhib: 40; Ecoli WT expand: 9

What do the screens show for `CCOc1ccc(NC(=O)CNC(=O)c2cn(-c3ccccc3OC)c(=O)c3ccccc23)cc1`?
CYP2C9 activ: 0.1; CYP2C19 inhib: 86*; CYP2C19 act: 0.1; CYP2C9 inhib: 88*; Ecoli WT expand: -2

Screening data as filed in PubChem.
